Source: ChEMBL document CHEMBL3351507, “11H-Pyrido[3',2':4,5]pyrrolo[3,2-c]cinnoline and pyrido[3',2':4,5]pyrrolo[1,2-c][1,2,3]benzotriazine: two new ring systems with antitumor activity” (2014)
Activity calls are given as the source filed them. No cut-off for these calls is given here.

What was measured:
CCRF-CEM [1] = experiment: Resistance index, ratio of GI50 for human vinblastin-resistant CEM cells to GI50 for human CEM cells; assay type: functional
Summary of the method: (§1)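 CEMVbl-100 (vinblastine-selected CEM) was grown in RPMI-1640 with 0.1 µg/mL vinblastine. LoVoDoxo was grown in HAM's F12 with 0.1 µg/mL doxorubicin; parental CEM and LoVo were grown without drug. Media had 10% FBS. 5x10^3 cells were seeded, preincubated 24 h at 37 °C, then exposed 72 h to compound (DMSO <1%). Read-out was MTT; GI50 came from dose-response curves of ≥3 experiments. RI = GI50 resistant / GI50 parental.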

HOP-62 = experiment: Cytotoxicity against human HOP62 cells assessed as growth inhibition after 72 hrs by MTT assay; assay type: functional; conditions: HOP-62, 72 h
DU-145 = experiment: Cytotoxicity against human DU145 cells assessed as growth inhibition after 72 hrs by MTT assay; assay type: functional; conditions: DU-145, 72 h
NCI-H460 = experiment: Cytotoxicity against human NCI-H460 cells assessed as growth inhibition after 72 hrs by MTT assay; assay type: functional; conditions: NCI-H460, 72 h
[2] = Cytotoxicity against human HCT15 cells assessed as growth inhibition after 72 hrs by MTT assay; assay type: functional; conditions: HCT-15, 72 h
A498 = experiment: Cytotoxicity against human A498 cells assessed as growth inhibition after 72 hrs by MTT assay; assay type: functional; conditions: A498, 72 h
CCRF-CEM [3] = experiment: Cytotoxicity against human vinblastin-resistant CEM cells assessed as growth inhibition after 72 hrs by MTT assay; assay type: functional; summary of the method: as §1
[4] = Cytotoxicity against human UACC62 cells assessed as growth inhibition after 72 hrs by MTT assay; assay type: functional; conditions: UACC-62, 72 h
Summary of the method: (§2)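 NCI 60-cell-line panel screen. Compounds were tested at 5 concentrations in 10-fold dilution (10^-4 to 10^-8 M) across the full panel. GI50 was taken as the molar concentration giving 50% inhibition of net cell growth.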

Jurkat [5] = experiment: Induction of apoptosis in human Jurkat cells assessed as loss of plasma membrane asymmetry at 250 to 500 nM after 24 hrs by annexin V-FITC/propidium iodide staining-based flow cytofluorimetric analysis; assay type: functional, cell-based
Summary of the method: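 Jurkat cells were incubated with 250 or 500 nM compound for 6 h or 24 h. They were then double-stained with Annexin V-FITC and propidium iodide and analysed by flow cytometry (488 nm excitation; emission 525 and 585 nm). Mean ± SEM of 3 experiments.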

[6] = Cytotoxicity against human NCI-ADR-RES cells assessed as growth inhibition after 72 hrs by MTT assay; assay type: functional
KM12 = experiment: Cytotoxicity against human KM12 cells assessed as growth inhibition after 72 hrs by MTT assay; assay type: functional; conditions: KM12, 72 h
IGROV-1 = experiment: Cytotoxicity against human IGROV1 cells assessed as growth inhibition after 72 hrs by MTT assay; assay type: functional; conditions: IGROV-1, 72 h
SK-MEL-28 = experiment: Cytotoxicity against human SK-MEL-28 cells assessed as growth inhibition after 72 hrs by MTT assay; assay type: functional; conditions: SK-MEL-28, 72 h; summary of the method: as §2
RPMI-8226 = experiment: Cytotoxicity against human RPMI8226 cells assessed as growth inhibition after 72 hrs by MTT assay; assay type: functional; conditions: RPMI-8226, 72 h; summary of the method: as §2
ACHN = experiment: Cytotoxicity against human ACHN cells assessed as growth inhibition after 72 hrs by MTT assay; assay type: functional
U-251 = experiment: Cytotoxicity against human U251 cells assessed as growth inhibition after 72 hrs by MTT assay; assay type: functional; conditions: U-251, 72 h; summary of the method: as §2
HOP-92 = experiment: Cytotoxicity against human HOP92 cells assessed as growth inhibition after 72 hrs by MTT assay; assay type: functional; conditions: HOP-92, 72 h
Jurkat [7] = experiment: Cell cycle arrest in human Jurkat cells assessed as accumulation at G1 phase at 0.25 uM after 24 hrs by propidium iodide staining-based flow cytometry (reference value: 62.6%); assay type: functional
COLO 205 = experiment: Cytotoxicity against human COLO205 cells assessed as growth inhibition after 72 hrs by MTT assay; assay type: functional; conditions: COLO 205, 72 h
NCI-H522 = experiment: Cytotoxicity against human NCI-H522 cells assessed as growth inhibition after 72 hrs by MTT assay; assay type: functional; conditions: NCI-H522, 72 h; summary of the method: as §2
[8] = biological target: T1, DNA topoisomerase 1 (Homo sapiens) (UniProt P11387); experiment: Inhibition of human DNA topoisomerase 1-mediated DNA single strand cleavage at 5 to 100 uM after 30 mins by agarose gel electrophoresis relative to untreated control
T1 sequence (whole entry): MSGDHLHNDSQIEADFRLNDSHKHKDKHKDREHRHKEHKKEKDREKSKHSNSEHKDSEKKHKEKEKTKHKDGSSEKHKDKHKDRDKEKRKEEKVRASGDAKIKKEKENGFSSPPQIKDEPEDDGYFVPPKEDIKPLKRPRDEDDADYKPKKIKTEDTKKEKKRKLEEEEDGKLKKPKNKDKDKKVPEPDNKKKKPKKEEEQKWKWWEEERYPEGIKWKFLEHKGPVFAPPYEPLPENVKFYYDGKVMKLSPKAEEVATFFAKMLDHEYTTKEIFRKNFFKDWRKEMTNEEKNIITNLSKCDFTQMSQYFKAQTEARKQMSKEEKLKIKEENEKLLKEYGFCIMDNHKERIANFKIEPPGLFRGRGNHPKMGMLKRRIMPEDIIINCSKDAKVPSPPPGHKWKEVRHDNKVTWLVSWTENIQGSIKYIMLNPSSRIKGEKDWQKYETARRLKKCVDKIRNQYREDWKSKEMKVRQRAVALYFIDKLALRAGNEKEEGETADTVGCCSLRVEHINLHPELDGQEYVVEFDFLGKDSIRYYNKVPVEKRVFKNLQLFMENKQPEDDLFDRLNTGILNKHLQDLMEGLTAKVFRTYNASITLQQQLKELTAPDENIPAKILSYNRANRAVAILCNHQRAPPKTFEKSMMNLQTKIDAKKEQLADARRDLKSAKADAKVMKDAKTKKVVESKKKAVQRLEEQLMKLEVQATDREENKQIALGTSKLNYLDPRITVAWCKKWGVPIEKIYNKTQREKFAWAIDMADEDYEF
Summary of the method: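 Reactions were set up as for relaxation: human topoisomerase I, 0.250 µg pBR322, compound 5-100 µM, 37 °C for 30 min, stopped with SDS/proteinase K. Samples were run on 0.8% agarose containing 0.5 µg/mL ethidium bromide, then destained in water, so that cleaved/nicked DNA could be detected under UV.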

SK-MEL-2 = experiment: Cytotoxicity against human SK-MEL-2 cells assessed as growth inhibition after 72 hrs by MTT assay; assay type: functional; conditions: SK-MEL-2, 72 h; summary of the method: as §2
SF-295 = experiment: Cytotoxicity against human SF295 cells assessed as growth inhibition after 72 hrs by MTT assay; assay type: functional; conditions: SF-295, 72 h; summary of the method: as §2
NCI-H322M = experiment: Cytotoxicity against human NCI-H322M cells assessed as growth inhibition after 72 hrs by MTT assay; assay type: functional
SR = experiment: Cytotoxicity against human SR cells assessed as growth inhibition after 72 hrs by MTT assay; assay type: functional; summary of the method: as §2

SMILES | GI50 (HOP-62) [nM] | GI50 (DU-145) [nM] | GI50 (NCI-H460) [nM] | GI50 [2] [nM] | GI50 (A498) [nM] | GI50 [4] [nM] | GI50 [6] [nM] | GI50 (KM12) [nM] | GI50 (IGROV-1) [nM] | GI50 (SK-MEL-28) [nM] | GI50 (RPMI-8226) [nM] | GI50 (ACHN) [nM] | GI50 (U-251) [nM] | GI50 (HOP-92) [nM] | GI50 (COLO 205) [nM] | GI50 (NCI-H522) [nM] | GI50 (SK-MEL-2) [nM] | GI50 (SF-295) [nM] | GI50 (NCI-H322M) [nM] | GI50 (SR) [nM] | other results
COc1ccc2c(c1)nnc1c3cccnc3[nH]c21 | 5470 | 1880 | 1930 | 2260 | 8000 | 910 | 1790 | 1220 | 310 | 11800 | 730 | 200 | 930 | 82 | 1130 | 1090 | 1960 | 1590 | 10000 | 31 | Ratio (CCRF-CEM [1]): 1.57; GI50 (CCRF-CEM [3]): 1020 nM; Activity (Jurkat [5]): Active; Activity (Jurkat [7]): 30.2%; Activity [8]: Active
COc1cc2nnn3c4ncccc4c(N=O)c3c2cc1OC | 1900 | 1990 | 2610 | 1620 | 15800 | 2920 | 380 | 1380 | 1940 | 9100 | 110 | 250 | 600 | 39 | 5260 | 4010 | 17300 | 2620 | 22700 | 18 | Ratio (CCRF-CEM [1]): 2.13; GI50 (CCRF-CEM [3]): 510 nM; Activity (Jurkat [5]): Active; Activity (Jurkat [7]): 37.3%; Activity [8]: Active
COc1cc2nnc3c4cccnc4[nH]c3c2cc1OC | 2260 | 2100 | 2460 | 1430 | 2740 | 2490 |  | 1910 | 1730 | 4490 | 190 | 330 | 920 | 210 | 2960 | 2050 | 11300 | 2430 | 20600 | 39 | 
COc1ccc2c(c1)nnn1c3ncccc3c(N=O)c21 | 7510 | 1860 | 1670 | 3130 | 1270 | 850 | 1420 | 1030 | 110 | 3480 | 260 | 94 | 720 | 42 | 680 | 1250 | 2180 | 4690 | 9670 | 9 | Ratio (CCRF-CEM [1]): 2; GI50 (CCRF-CEM [3]): 440 nM; Activity (Jurkat [5]): Active; Activity (Jurkat [7]): 35.5%; Activity [8]: Active
O=Nc1c2cccnc2n2nnc3ccc(Cl)cc3c12 | 1440 | 610 | 1330 | 960 | 1910 | 2360 | 430 | 910 | 1350 | 1060 | 170 | 330 | 1270 | 100 | 1000 | 950 | 2280 | 2070 | 8600 | 17 | 
